In ChEMBL document CHEMBL4270537, “Design and biological evaluation of novel triaryl pyrazoline derivatives with dioxane moiety for selective BRAFV600E inhibition” (Eur J Med Chem, 2018):
Calls of active or inactive are those of the source. The calls are words filed in the database; no cut-off is given here.

How the values were obtained:
A-375 [1] = assay: Effect on total ERK1/2 protein level in human A375 cells after 30 mins by Western blot analysis; format: ADME, cell-based; conditions: a-375, 0.5 h
Procedure, shortened: (§1)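 Western blot. Cells rinsed in cold PBS, lysed 30 min on ice in RIPA with protease inhibitors (1:100), cleared at 12,000 g, 4 °C. Protein measured by BCA, resolved by SDS-PAGE, transferred to PVDF, blocked in skim milk. Primary antibodies 1:500 overnight at 4 °C; secondary 1:5000 for 1 h at room temperature.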

A-375 [2] = assay: Induction of apoptosis in human A375 cells assessed as viable cells at 2 uM after 48 hrs by Annexin V-FITC/PI staining based flow cytometry (reference value: 89.4%); format: functional; conditions: A-375, 48 h, read-out: Activity
[3] = Antiproliferative activity against human WM1361 cells after 48 hrs by MTT assay; format: functional; conditions: WM1361, 48 h
Procedure, shortened: (§2)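 MTT reduction assay. Cell lines grown to log phase in DMEM with 10% FBS (A375 in DMEM with sodium pyruvate added), seeded at 10⁴ cells/well in 96-well plates. Three replicate wells per concentration, each assay run three times, GI50 averaged.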

A-375 [4] = assay: Induction of apoptosis in human A375 cells assessed as viable cells at 2 uM after 24 hrs by Annexin V-FITC/PI staining based flow cytometry (reference value: 89.4%); format: functional; conditions: A-375, 24 h, read-out: Activity
A-375 [5] = assay: Induction of apoptosis in human A375 cells assessed as necrotic cells at 10 uM after 24 hrs by Annexin V-FITC/PI staining based flow cytometry (reference value: 1.61%); format: functional
A-375 [6] = assay: Cell cycle arrest in human A375 cells assessed as accumulation at G1 phase at 5 uM after 24 hrs by propidium iodide staining based flow cytometry (reference value: 73.6%); format: functional
A-375 [7] = assay: Induction of apoptosis in human A375 cells assessed as necrotic cells at 2 uM after 24 hrs by Annexin V-FITC/PI staining based flow cytometry (reference value: 1.55%); format: functional
A-375 [8] = assay: Cell cycle arrest in human A375 cells assessed as accumulation at G1 phase at 2 uM after 72 hrs by propidium iodide staining based flow cytometry (reference value: 73.6%); format: functional
A-375 [9] = assay: Cell cycle arrest in human A375 cells assessed as accumulation at G1 phase at 2 uM after 48 hrs by propidium iodide staining based flow cytometry (reference value: 73.6%); format: functional
[10] = molecular target: Mitogen-activated protein kinase 8 (Homo sapiens, UniProt P45983); assay: Inhibition of N-terminal flag-tagged JNK1 (unknown origin) expressed in baculovirus expression system after 60 mins in presence of [gamma-32P]ATP by topcount scintillation method
Procedure, shortened: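 Baculovirus-expressed N-terminal FLAG-tagged kinases in 25 mM HEPES pH 7.5, 10 mM Mg acetate, 1 mM DTT, 0.5 µM ATP plus [γ-³²P]ATP, 50 µL. p38α: 100 ng enzyme, MBP substrate. JNK1: 10 ng enzyme, 1 µg c-Jun. Compound and enzyme preincubated 5 min, ATP started the reaction, 60 min at 30 °C. Stopped with 10% TCA, filtered, washed with 3% phosphoric acid, counted by TopCount.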

A-375 [11] = assay: Induction of apoptosis in human A375 cells assessed as late apoptotic cells at 10 uM after 24 hrs by Annexin V-FITC/PI staining based flow cytometry (reference value: 4.26%); format: functional
A-375 [12] = assay: Cell cycle arrest in human A375 cells assessed as accumulation at S phase at 2 uM after 48 hrs by propidium iodide staining based flow cytometry (reference value: 21.3%); format: functional
[13] = Cytotoxicity against human LO2 cells assessed as decrease in cell viability after 48 hrs by MTT assay; format: cell-based, L02; procedure, shortened: as §2
A-375 [14] = assay: Induction of apoptosis in human A375 cells assessed as early apoptotic cells at 2.5 uM after 24 hrs by Annexin V-FITC/PI staining based flow cytometry (reference value: 5.45%); format: functional
A-375 [15] = assay: Induction of apoptosis in human A375 cells assessed as early apoptotic cells at 2 uM after 72 hrs by Annexin V-FITC/PI staining based flow cytometry (reference value: 5.42%); format: functional
Procedure, shortened: (§3)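 Apoptosis time course. A375 cells in 24-well plates (about 10⁵/well) at 2 µM for 0, 24, 48 and 72 h. Harvested by trypsin, washed in PBS, stained 15 min at room temperature in the dark with Annexin V-FITC/PI, analysed by flow cytometry.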

[16] = tested on: Serine/threonine-protein kinase B-raf (Homo sapiens), P15056 [V600E]; assay: Inhibition of BRAF V600E mutant in human A375 cells assessed as decrease in ERK1/2 phosphorylation after 30 mins by Western blot analysis; format: cell-based
Procedure, shortened: (§4)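 A375 cells treated with compound at 0, 0.05, 0.1 and 0.5 µM, then PBS-rinsed and lysed in RIPA with protease inhibitors on ice for 30 min. Lysate was cleared at 12,000 g, 4 °C, and protein assayed by BCA. Samples run on SDS-PAGE and transferred to PVDF. Membranes were milk-blocked, probed with primary antibody (1:500) overnight at 4 °C, then secondary antibody (1:5000) for 1 h at room temperature.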

A-375 [17] = assay: Cell cycle arrest in human A375 cells assessed as accumulation at S phase at 2 uM after 24 hrs by propidium iodide staining based flow cytometry (reference value: 21.3%); format: functional
A-375 [18] = assay: Cell cycle arrest in human A375 cells assessed as accumulation at G2/M phase at 2 uM after 72 hrs by propidium iodide staining based flow cytometry (reference value: 5.1%); format: functional
[19] = tested on: Serine/threonine-protein kinase B-raf (Homo sapiens), P15056 [V600E]; assay: Inhibition of BRAF V600E mutant in human A375 cells assessed as decrease in MEK1/2 phosphorylation after 30 mins by Western blot analysis; format: cell-based; procedure, shortened: as §4
A-375 [20] = assay: Cell cycle arrest in human A375 cells assessed as accumulation at G2/M phase at 10 uM after 24 hrs by propidium iodide staining based flow cytometry (reference value: 5.1%); format: functional
[21] = molecular target: Serine/threonine-protein kinase B-raf (Homo sapiens, UniProt P15056); assay: Inhibition of wild type BRAF in human WM1361 cells assessed as decrease in MEK1/2 phosphorylation up to 5 uM after 30 mins by Western blot analysis; format: cell-based
A-375 [22] = assay: Induction of apoptosis in human A375 cells assessed as late apoptotic cells at 2 uM after 24 hrs by Annexin V-FITC/PI staining based flow cytometry (reference value: 3.61%); format: functional; procedure, shortened: as §3
A-375 [23] = assay: Cell cycle arrest in human A375 cells assessed as accumulation at S phase at 20 uM after 24 hrs by propidium iodide staining based flow cytometry (reference value: 21.3%); format: functional
A-375 [24] = assay: Cell cycle arrest in human A375 cells assessed as accumulation at G2/M phase at 2.5 uM after 24 hrs by propidium iodide staining based flow cytometry (reference value: 5.1%); format: functional
A-375 [25] = assay: Induction of apoptosis in human A375 cells assessed as late apoptotic cells at 2 uM after 72 hrs by Annexin V-FITC/PI staining based flow cytometry (reference value: 3.61%); format: functional; procedure, shortened: as §3
A-375 [26] = assay: Induction of apoptosis in human A375 cells assessed as viable cells at 2.5 uM after 24 hrs by Annexin V-FITC/PI staining based flow cytometry (reference value: 88.7%); format: functional; conditions: A-375, 24 h, read-out: Activity
[27] = Effect on total MEK1/2 protein level in human WM1361 cells after 30 mins by Western blot analysis; format: ADME, cell-based; conditions: 0.5 h; procedure, shortened: as §1

Sequence of Serine/threonine-protein kinase B-raf (Homo sapiens), P15056 [V600E] (P15056 whole entry V600E): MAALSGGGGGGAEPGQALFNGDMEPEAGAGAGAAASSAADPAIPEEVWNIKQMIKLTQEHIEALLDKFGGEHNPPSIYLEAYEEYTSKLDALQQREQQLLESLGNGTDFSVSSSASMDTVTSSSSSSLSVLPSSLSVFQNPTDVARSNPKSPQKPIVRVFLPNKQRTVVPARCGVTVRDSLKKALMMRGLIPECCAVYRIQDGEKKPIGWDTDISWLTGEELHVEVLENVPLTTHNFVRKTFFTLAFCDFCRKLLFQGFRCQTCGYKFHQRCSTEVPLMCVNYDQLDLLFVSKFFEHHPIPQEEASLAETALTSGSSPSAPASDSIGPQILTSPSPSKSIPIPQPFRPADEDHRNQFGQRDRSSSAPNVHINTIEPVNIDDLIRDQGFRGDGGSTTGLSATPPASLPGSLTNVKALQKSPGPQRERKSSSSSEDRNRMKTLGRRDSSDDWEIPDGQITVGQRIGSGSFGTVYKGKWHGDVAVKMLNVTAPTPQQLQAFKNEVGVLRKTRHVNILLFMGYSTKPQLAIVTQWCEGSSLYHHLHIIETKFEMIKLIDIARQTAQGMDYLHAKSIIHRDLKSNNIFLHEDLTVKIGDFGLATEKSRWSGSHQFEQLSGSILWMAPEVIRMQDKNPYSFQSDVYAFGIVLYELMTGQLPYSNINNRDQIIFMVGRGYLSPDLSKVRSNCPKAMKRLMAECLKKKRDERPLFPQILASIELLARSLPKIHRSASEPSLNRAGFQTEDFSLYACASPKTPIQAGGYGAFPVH
Sequence of Mitogen-activated protein kinase 8 (P45983 whole entry): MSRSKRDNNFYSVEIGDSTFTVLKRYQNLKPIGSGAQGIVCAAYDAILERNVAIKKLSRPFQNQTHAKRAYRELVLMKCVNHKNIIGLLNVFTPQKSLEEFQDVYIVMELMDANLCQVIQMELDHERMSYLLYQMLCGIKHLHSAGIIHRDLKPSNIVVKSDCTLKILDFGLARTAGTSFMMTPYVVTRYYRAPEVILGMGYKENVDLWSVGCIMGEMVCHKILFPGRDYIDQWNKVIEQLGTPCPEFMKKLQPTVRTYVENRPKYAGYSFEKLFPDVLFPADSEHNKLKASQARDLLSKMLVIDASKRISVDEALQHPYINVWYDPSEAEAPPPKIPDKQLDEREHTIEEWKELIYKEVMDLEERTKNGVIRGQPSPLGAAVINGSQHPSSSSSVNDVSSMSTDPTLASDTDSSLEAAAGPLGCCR
Sequence of Serine/threonine-protein kinase B-raf (P15056 whole entry): as the sequence (P15056 whole entry V600E) above, with E600V counted along it

## COc1cccc(C2=NN(C(=S)Nc3ccccc3)C(c3ccc4c(c3)OCCO4)C2)c1 (configuration not stated)
A-375 [1]
  Activity: Non-Toxic
A-375 [2]
  viability at 2 µM: 74.5%
[3]
  GI50: > 200 µM
A-375 [4]
  viability at 2 µM: 80.8%
A-375 [5]
  Activity: 2.6%
A-375 [6]
  Activity: 61.3%
A-375 [7]
  Activity: 2.56%
A-375 [8]
  Activity: 35.6%
A-375 [9]
  Activity: 58.8%
[10]
  IC50: > 200 µM
A-375 [11]
  Activity: 10.8%
A-375 [12]
  Activity: 26.2%
[13]
  GI50 at 48 h: > 200 µM
A-375 [14]
  Activity: 16.7%
A-375 [15]
  Activity: 20.2%
[16]
  inhibition: Dose-dependent effect
A-375 [17]
  Activity: 17.3%
A-375 [18]
  Activity: 36.8%
[19]
  inhibition: Dose-dependent effect
A-375 [20]
  Activity: 18.1%
[21]
  inhibition: inactive
A-375 [22]
  Activity: 6.76%
A-375 [23]
  Activity: 16.9%
A-375 [24]
  Activity: 8.2%
A-375 [25]
  Activity: 6.49%
A-375 [26]
  viability at 2.5 µM: 74.4%
[27]
  Activity: Non-Toxic
